Experimental data from different studies.
Protocols differ between the studies behind these lines.

SMILES	test	test system	conditions	quantity	value
O=C1NC2(CCC2)C(=O)N1c1ccc(F)c(C(F)(F)F)c1	nephelometry	aqueous buffer		kinetic solubility	≤ 50 µg/mL
CCCSc1ccc2nc(NC(=O)OC)[nH]c2c1		simulated gastric fluid	24 h, pH 1.2, 37 °C, acidic	thermodynamic solubility	~300 µg/mL
c1cc(-c2ccc3ncnc(Nc4ncco4)c3c2)cc(N2C[C@H]3C[C@@H]2CO3)c1		aqueous buffer	pH 7.4, 25 °C	solubility	6 µM
CC[C@H](C)[C@@H]1NC(=O)CNC(=O)[C@@H](CC(C)C)NC(=O)[C@@H](C(C)C)NC(=O)[C@H]2CCCN2C(=O)[C@@H](CC(C)C)NC(=O)[C@H](Cc2ccccc2)NC(=O)[C@@H]2CCCN2C(=O)[C@H](CC(C)C)NC(=O)[C@H](CO)NC(=O)CNC(=O)[C@H]([C@@H](C)O)NC1=O		aqueous buffer	18 h, pH 7.4	solubility	692 µM
CCC(CNc1nc(-c2cn3ccnc3cc2C)nc2ccccc12)c1ccccc1 (centres unmarked)		water		solubility	1.3 µM
COc1cc(N2CC[C@@]3(O)C(=O)c4cc(C)c(C)cc4N=C23)ccn1		PBS	pH 7.4	solubility	42 µM
COc1cc(C(=O)c2nc(-c3cccc4[nH]ccc34)c[nH]2)cc(OC)c1OC		PBS	pH 7.4	thermodynamic solubility	5.25 µM
CC1(CC(F)(F)F)NC(=O)N(c2ccc(F)c(C(F)(F)F)c2)C1=O (centres unmarked)	nephelometry	aqueous buffer		kinetic solubility	≤ 50 µg/mL
CC(C)C[C@@H]1NC(=O)[C@H](CCC(=O)O)NC(=O)[C@H]2CCCN2C(=O)[C@@H](N)CSSC[C@@H](C(=O)O)NC(=O)[C@H]2CCCN2C(=O)[C@@H](Cc2ccccc2)NC(=O)[C@H](CC(C)C)NC(=O)[C@H]([C@@H](C)O)NC(=O)[C@H](C(C)C)NC1=O		aqueous buffer	18 h, pH 7.4	thermodynamic solubility	679 µM
Cc1ccc2c(c1)C(=O)C1(O)CCN(c3ccccc3)C1=N2 (centres unmarked)		PBS	pH 7.4	solubility	21 µM
CN(C)CCOc1ccc(C=Nc2ccccc2N=Cc2ccc(OCCN(C)C)cc2O)c(O)c1.[Ga+3]		water		solubility	> 50000 µg/mL
CC(C)C[C@H]1C(=O)N[C@H]([C@H](C)O)C(=O)N[C@@H](C)C(=O)N[C@@H](Cc2ccccc2)C(=O)N[C@H](C(=O)O)CSSC[C@H](N)C(=O)N2CCC[C@@H]2C(=O)N[C@@H](CCC(=O)O)C(=O)N[C@@H](C(C)C)C(=O)N2CCC[C@H]2C(=O)N1C		aqueous buffer	18 h, pH 7.4	solubility	692 µM
Oc1ccccc1C=Nc1ccccc1N=Cc1ccccc1O.[Ga+3]		water		solubility	< 100 µg/mL
CC(C)C[C@H]1C(=O)N2CCC[C@H]2C(=O)N[C@@H](CC(N)=O)C(=O)N[C@H](Cc2ccc(O)cc2)C(=O)N[C@H]([C@H](C)O)C(=O)N[C@@H](Cc2ccc(O)cc2)C(=O)N[C@H](C(=O)O)CSSC[C@H](N)C(=O)N[C@@H](Cc2ccccc2)C(=O)N[C@@H](C(C)C)C(=O)N1C		aqueous buffer	18 h, pH 7.4	thermodynamic solubility	760 µM
